Measured values from ChEMBL document CHEMBL1158182, “Antifungal activity of chalcones: a mechanistic study using various yeast strains” (Eur J Med Chem, 2008).

Columns and labels:
Assay type in all cases: functional
Saccharomyces cerevisiae [1] = experiment: Antifungal activity against diploid Saccharomyces cerevisiae 1a by agar dilution method
Procedure, shortened: (§1)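 S. cerevisiae and K. lactis strains were tested by agar dilution on rich YPD agar at 30 °C. Compound stocks in 96% EtOH were added to the medium to give […]. Cells were suspended in water, serially diluted to 10^9–10^3 cells/ml, and plated with a metal replicator. MIC was read from growth.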

Kluyveromyces lactis [2] = experiment: Antifungal activity against Kluyveromyces lactis 1-6A with MATalpha uraA lys arg genotype by agar dilution method; procedure, shortened: as §1
Ogataea angusta [3] = experiment: Antifungal activity against Hansenula polymorpha M4 with met4 genotype by agar dilution method
Procedure, shortened: (§2)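 H. polymorpha strains were tested by agar dilution on rich YPD agar at 37 °C. Compound stocks in 96% EtOH were mixed into the medium to give […]. Cells were suspended in water, serially diluted to 10^9, 10^7, 10^5 and 10^3 cells/ml, and applied to the agar with a metal replicator. MIC was read from growth.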

Ogataea angusta [4] = experiment: Antifungal activity against Hansenula polymorpha CRD2 with leu2 CDR2 genotype by agar dilution method; procedure, shortened: as §2
Ogataea angusta [5] = experiment: Antifungal activity against Hansenula polymorpha M2 with met2 genotype by agar dilution method; procedure, shortened: as §2
Ogataea angusta [6] = experiment: Antifungal activity against Hansenula polymorpha D22 with arg1/arg1 ade1/ADE1 leu2/leu2 URA3/ura3 CYS1/cys1 genotype by agar dilution method; procedure, shortened: as §2
Saccharomyces cerevisiae [7] = experiment: Antifungal activity against haploid Saccharomyces cerevisiae 2180 by agar dilution method; procedure, shortened: as §1
Saccharomyces cerevisiae [8] = experiment: Antifungal activity against haploid Saccharomyces cerevisiae YSH1170 by agar dilution method; procedure, shortened: as §1
Ogataea angusta [9] = experiment: Antifungal activity against Hansenula polymorpha CD1 with ade1 leu2 cds1 genotype by agar dilution method; procedure, shortened: as §2
Ogataea angusta [10] = experiment: Antifungal activity against Hansenula polymorpha AS1 with arg1 gsh2delta genotype by agar dilution method; procedure, shortened: as §2
Ogataea angusta [11] = experiment: Antifungal activity against Hansenula polymorpha CD2 with ade1 leu2 cds2 genotype by agar dilution method; procedure, shortened: as §2
Saccharomyces cerevisiae [12] = experiment: Antifungal activity against diploid Saccharomyces cerevisiae 29a by agar dilution method; procedure, shortened: as §1
Ogataea angusta [13] = experiment: Antifungal activity against Hansenula polymorpha WT1 with ade1 ura3 genotype by agar dilution method; procedure, shortened: as §2
Ogataea angusta [14] = experiment: Antifungal activity against Hansenula polymorpha 2a with arg1 leu2 ura3 cys1 genotype by agar dilution method; procedure, shortened: as §2
Ogataea angusta [15] = experiment: Antifungal activity against Hansenula polymorpha WT2 with ade1 met6 genotype by agar dilution method; procedure, shortened: as §2
Ogataea angusta [16] = experiment: Antifungal activity against Hansenula polymorpha 2b with arg1 ade1 leu2 genotype by agar dilution method; procedure, shortened: as §2
Kluyveromyces lactis [17] = experiment: Antifungal activity against Kluyveromyces lactis 2-19B with MATalpha ura lys arg genotype by agar dilution method; procedure, shortened: as §1
Saccharomyces cerevisiae [18] = experiment: Antifungal activity against haploid Saccharomyces cerevisiae 1169 by agar dilution method; procedure, shortened: as §1
Saccharomyces cerevisiae [19] = experiment: Antifungal activity against haploid Saccharomyces cerevisiae 10560-6B by agar dilution method; procedure, shortened: as §1
Kluyveromyces lactis [20] = experiment: Antifungal activity against Kluyveromyces lactis 2-18B with MATalpha metA1 ura3 leu2 genotype by agar dilution method; procedure, shortened: as §1
Ogataea angusta [21] = experiment: Antifungal activity against Hansenula polymorpha CD3 with ade1 leu2 cds3 genotype by agar dilution method; procedure, shortened: as §2
Saccharomyces cerevisiae [22] = experiment: Antifungal activity against haploid Saccharomyces cerevisiae 1S by agar dilution method; procedure, shortened: as §1
Ogataea angusta [23] = experiment: Antifungal activity against Hansenula polymorpha MC1 with met2 cys1 genotype by agar dilution method; procedure, shortened: as §2
Saccharomyces cerevisiae [24] = experiment: Antifungal activity against haploid Saccharomyces cerevisiae FY4 by agar dilution method; procedure, shortened: as §1
Ogataea angusta [25] = experiment: Antifungal activity against Hansenula polymorpha AU05 with ade3 ura3 genotype by agar dilution method; procedure, shortened: as §2
Ogataea angusta [26] = experiment: Antifungal activity against Hansenula polymorpha R3 with rgh3 genotype by agar dilution method; procedure, shortened: as §2
Saccharomyces cerevisiae [27] = experiment: Antifungal activity against haploid Saccharomyces cerevisiae YSH1171 by agar dilution method; procedure, shortened: as §1
Saccharomyces cerevisiae [28] = experiment: Antifungal activity against haploid Saccharomyces cerevisiae Sigma 1278b by agar dilution method; procedure, shortened: as §1

Measured: MIC

O=C(/C=C/c1ccc(Cl)cc1)c1ccc(Cl)cc1 [4',4-DICHLOROCHALCONE]
> 40 µg/mL: Saccharomyces cerevisiae [1] | Kluyveromyces lactis [2] | Ogataea angusta [3] | Ogataea angusta [4] | Ogataea angusta [5] | Ogataea angusta [6] | Saccharomyces cerevisiae [7] | Saccharomyces cerevisiae [8] | Ogataea angusta [9] | Ogataea angusta [10] | Ogataea angusta [11] | Saccharomyces cerevisiae [12] | Ogataea angusta [13] | Ogataea angusta [14] | Ogataea angusta [15] | Ogataea angusta [16] | Kluyveromyces lactis [17] | Saccharomyces cerevisiae [18] | Saccharomyces cerevisiae [19] | Kluyveromyces lactis [20] | Ogataea angusta [21] | Saccharomyces cerevisiae [22] | Ogataea angusta [23] | Saccharomyces cerevisiae [24] | Ogataea angusta [25] | Ogataea angusta [26] | Saccharomyces cerevisiae [27] | Saccharomyces cerevisiae [28]

O=C(/C=C/c1ccccc1)c1ccc(Cl)cc1
> 40 µg/mL: Saccharomyces cerevisiae [1] | Kluyveromyces lactis [2] | Ogataea angusta [3] | Ogataea angusta [4] | Ogataea angusta [5] | Ogataea angusta [6] | Saccharomyces cerevisiae [7] | Saccharomyces cerevisiae [8] | Ogataea angusta [9] | Ogataea angusta [10] | Ogataea angusta [11] | Saccharomyces cerevisiae [12] | Ogataea angusta [13] | Ogataea angusta [14] | Ogataea angusta [15] | Ogataea angusta [16] | Kluyveromyces lactis [17] | Saccharomyces cerevisiae [18] | Saccharomyces cerevisiae [19] | Kluyveromyces lactis [20] | Ogataea angusta [21] | Saccharomyces cerevisiae [22] | Ogataea angusta [23] | Saccharomyces cerevisiae [24] | Ogataea angusta [25] | Ogataea angusta [26] | Saccharomyces cerevisiae [27] | Saccharomyces cerevisiae [28]

O=C(/C=C/c1ccc([N+](=O)[O-])cc1)c1ccc(Cl)cc1
> 40 µg/mL: Saccharomyces cerevisiae [1] | Kluyveromyces lactis [2] | Ogataea angusta [3] | Ogataea angusta [4] | Ogataea angusta [5] | Ogataea angusta [6] | Saccharomyces cerevisiae [7] | Saccharomyces cerevisiae [8] | Ogataea angusta [9] | Ogataea angusta [10] | Ogataea angusta [11] | Saccharomyces cerevisiae [12] | Ogataea angusta [13] | Ogataea angusta [14] | Ogataea angusta [15] | Ogataea angusta [16] | Kluyveromyces lactis [17] | Saccharomyces cerevisiae [18] | Saccharomyces cerevisiae [19] | Kluyveromyces lactis [20] | Ogataea angusta [21] | Saccharomyces cerevisiae [22] | Ogataea angusta [23] | Saccharomyces cerevisiae [24] | Ogataea angusta [25] | Ogataea angusta [26] | Saccharomyces cerevisiae [27] | Saccharomyces cerevisiae [28]

N#Cc1ccc(/C=C/C(=O)c2ccc(Cl)cc2)cc1
> 40 µg/mL: Saccharomyces cerevisiae [1] | Kluyveromyces lactis [2] | Ogataea angusta [3] | Ogataea angusta [4] | Ogataea angusta [5] | Ogataea angusta [6] | Saccharomyces cerevisiae [7] | Saccharomyces cerevisiae [8] | Ogataea angusta [9] | Ogataea angusta [10] | Ogataea angusta [11] | Saccharomyces cerevisiae [12] | Ogataea angusta [13] | Ogataea angusta [14] | Ogataea angusta [15] | Ogataea angusta [16] | Kluyveromyces lactis [17] | Saccharomyces cerevisiae [18] | Saccharomyces cerevisiae [19] | Kluyveromyces lactis [20] | Ogataea angusta [21] | Saccharomyces cerevisiae [22] | Ogataea angusta [23] | Saccharomyces cerevisiae [24] | Ogataea angusta [25] | Ogataea angusta [26] | Saccharomyces cerevisiae [27] | Saccharomyces cerevisiae [28]

O=C(/C=C/c1ccc(O)c(O)c1)c1ccc(Cl)cc1
> 40 µg/mL: Saccharomyces cerevisiae [1] | Kluyveromyces lactis [2] | Ogataea angusta [3] | Ogataea angusta [4] | Ogataea angusta [5] | Ogataea angusta [6] | Saccharomyces cerevisiae [7] | Saccharomyces cerevisiae [8] | Ogataea angusta [9] | Ogataea angusta [10] | Ogataea angusta [11] | Saccharomyces cerevisiae [12] | Ogataea angusta [13] | Ogataea angusta [14] | Ogataea angusta [15] | Ogataea angusta [16] | Kluyveromyces lactis [17] | Saccharomyces cerevisiae [18] | Saccharomyces cerevisiae [19] | Kluyveromyces lactis [20] | Ogataea angusta [21] | Saccharomyces cerevisiae [22] | Ogataea angusta [23] | Saccharomyces cerevisiae [24] | Ogataea angusta [25] | Ogataea angusta [26] | Saccharomyces cerevisiae [27] | Saccharomyces cerevisiae [28]

O=C(/C=C/C=C/c1ccccc1)c1ccc(Cl)cc1
> 40 µg/mL: Saccharomyces cerevisiae [1] | Kluyveromyces lactis [2] | Ogataea angusta [3] | Ogataea angusta [4] | Ogataea angusta [5] | Ogataea angusta [6] | Saccharomyces cerevisiae [7] | Saccharomyces cerevisiae [8] | Ogataea angusta [9] | Ogataea angusta [10] | Ogataea angusta [11] | Saccharomyces cerevisiae [12] | Ogataea angusta [13] | Ogataea angusta [14] | Ogataea angusta [15] | Ogataea angusta [16] | Kluyveromyces lactis [17] | Saccharomyces cerevisiae [18] | Saccharomyces cerevisiae [19] | Kluyveromyces lactis [20] | Ogataea angusta [21] | Saccharomyces cerevisiae [22] | Ogataea angusta [23] | Saccharomyces cerevisiae [24] | Ogataea angusta [25] | Ogataea angusta [26] | Saccharomyces cerevisiae [27] | Saccharomyces cerevisiae [28]

Cc1ccc(/C=C/C(=O)c2ccc(Cl)cc2)cc1
> 40 µg/mL: Saccharomyces cerevisiae [1] | Kluyveromyces lactis [2] | Ogataea angusta [3] | Ogataea angusta [4] | Ogataea angusta [5] | Ogataea angusta [6] | Saccharomyces cerevisiae [7] | Saccharomyces cerevisiae [8] | Ogataea angusta [9] | Ogataea angusta [10] | Ogataea angusta [11] | Saccharomyces cerevisiae [12] | Ogataea angusta [13] | Ogataea angusta [14] | Ogataea angusta [15] | Ogataea angusta [16] | Kluyveromyces lactis [17] | Saccharomyces cerevisiae [18] | Saccharomyces cerevisiae [19] | Kluyveromyces lactis [20] | Ogataea angusta [21] | Saccharomyces cerevisiae [22] | Ogataea angusta [23] | Saccharomyces cerevisiae [24] | Ogataea angusta [25] | Ogataea angusta [26] | Saccharomyces cerevisiae [27] | Saccharomyces cerevisiae [28]
